This is a sample that favours compounds with a hit; in the whole collection about 2.2% have one here.
PPC-1+TRAIL kill: kills PPC-1 cancer cells in the presence of TRAIL | PPC-1 cells + TRAIL, ATPLite viability luminescence | cell killing (% activity), % at 4 µM or 5 µM | 220,000 tested, 0.41% active | AID 1443;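 active means cell killing above 50% in the first pass at 4 µM, then a duplicate retest at 5 µM averaging 50% or more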
Wee1 stabilizer: blocks degradation of human Wee1 kinase. HeLa Luc-Wee1K328M stability, luciferase luminescence; 100% = proteasome inhibitor MG132 effect. reporter increase, % at 5 µM. 220,000 tested, 1.2% active. AID 1321;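 active means activation above the mean of all tested compounds plus 3 SD, set per screening run, cut at about 8.8% in these data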;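 further: cells exposed to compound for 20 h before luminescence read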
FLuc stim CS: affects firefly luciferase, flagging false hits in luciferase stimulation screens; P08659; ATPlite luciferase biochemical, luminescence, 10 min; 0 = ATP-free wells, 1 = DMSO control; activation factor at 10 µM; 200,000 tested, under 10 active; AID 1027;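 active means luciferase activation factor, scaled between plate controls, of at least 2 with compound at 10 µM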
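Assay system – cell-free luciferase reagent · Medium – PBS-based ATP solution · Dosing – test compounds dosed from 2 mM stocks in 100% DMSO · Timing – 10 min, room temperature · Technique – light output (luminescence) · Measure – luminescence gain marking luciferase activators · Controls – No-ATP low control, compound-free enzyme-plus-ATP high control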
C8 TRAIL sens: sensitizes caspase-8 expressing cells to TRAIL. NB7+C8 cells + TRAIL, ATPlite viability luminescence. inhibition (viability loss, TRAIL sensitization), % at 10 µM. 360,000 tested, 1% active;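 active means compounds causing at least 50% loss of cell viability in the single-dose screen, relative to plate controls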
PKD1 kinase inh: PKD1 (human) kinase inhibition; Q15139; PKD1 kinase fluorescence polarization assay; inhibition, % (test concentration not listed); 200,000 tested, 0.056% active; AID 797; in the data active means inhibition above about 50%
Target sequence (Q15139 whole entry, looked up): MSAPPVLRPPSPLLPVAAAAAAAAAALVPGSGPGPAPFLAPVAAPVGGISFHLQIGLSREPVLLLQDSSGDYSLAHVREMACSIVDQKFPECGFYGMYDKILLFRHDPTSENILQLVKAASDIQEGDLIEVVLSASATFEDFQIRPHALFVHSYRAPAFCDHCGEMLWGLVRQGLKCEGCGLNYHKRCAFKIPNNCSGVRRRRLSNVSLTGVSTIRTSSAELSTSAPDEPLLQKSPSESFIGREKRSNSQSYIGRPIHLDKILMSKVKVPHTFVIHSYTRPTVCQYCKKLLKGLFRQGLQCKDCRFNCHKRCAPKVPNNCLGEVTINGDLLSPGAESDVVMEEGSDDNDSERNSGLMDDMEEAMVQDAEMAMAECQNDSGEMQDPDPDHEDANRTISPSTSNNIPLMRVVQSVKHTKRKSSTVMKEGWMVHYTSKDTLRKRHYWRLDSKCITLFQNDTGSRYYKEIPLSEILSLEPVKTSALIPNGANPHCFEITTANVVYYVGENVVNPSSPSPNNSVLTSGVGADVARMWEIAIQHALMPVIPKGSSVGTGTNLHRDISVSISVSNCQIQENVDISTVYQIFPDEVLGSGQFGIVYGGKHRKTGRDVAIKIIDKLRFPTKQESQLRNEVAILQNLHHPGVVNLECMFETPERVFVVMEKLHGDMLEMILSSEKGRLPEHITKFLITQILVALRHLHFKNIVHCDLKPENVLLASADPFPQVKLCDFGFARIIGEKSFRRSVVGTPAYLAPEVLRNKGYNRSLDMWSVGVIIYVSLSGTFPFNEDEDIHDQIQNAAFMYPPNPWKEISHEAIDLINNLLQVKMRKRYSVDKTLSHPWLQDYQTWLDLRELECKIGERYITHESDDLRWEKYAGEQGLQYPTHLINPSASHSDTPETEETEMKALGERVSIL
FLuc inhib CS: inhibits firefly luciferase, flagging false hits in luciferase inhibition screens; AID 1006; inhibition, % at 10 µM; 200,000 tested, 1.5% active; ATPLite firefly luciferase biochemical luminescence, 10 min; P08659;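 active means inhibition above about 50% when tested at 10 µM, limit read from the data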
Numbers stand for hits; n = inactive; x = not tested or not shown.

SMILES | PPC-1+TRAIL kill | Wee1 stabilizer | FLuc stim CS | C8 TRAIL sens | PKD1 kinase inh | FLuc inhib CS
O=C1Nc2ccccc2/C1=N\N=C\c1ccc(O)c(O)c1 | n | n | x | 57.5 | x | x
O=C(OCn1ncc(Cl)c(Cl)c1=O)c1ccccc1Cl | n | n | n | 86.9 | n | n
O=C1C2C3C=CC(C4CC34)C2C(=O)N1/N=C/c1c[nH]c2ccccc12 (stereo not given) | n | n | n | n | n | 78
CCCCCC(=O)Nc1c(-c2ccc(OC)cc2)c(=O)c2ccccc2n1C | n | 9.9 | n | n | n | n
Nc1c(C(=O)Nc2cccc(C(=O)O)c2)sc2nc3c(cc12)CCCC3 | x | x | x | 82 | x | x
CCNC(=S)Nc1ccc(-c2nc3ccccc3[nH]2)cc1 | n | n | n | n | n | 51.3
C/C(=C\C(=O)c1ccc(C)o1)Nc1ccc2c(c1)OCO2 | n | n | n | n | n | 52
O=C(Nc1cccc(Cl)c1)Nc1ccccc1C(=O)O | n | n | x | n | x | x
O=C(Nc1nc2cc3c(cc2s1)OCCO3)c1cccc(N2C(=O)CCC2=O)c1 | 66.6 | n | n | n | n | 80.6
NC(=O)NC(=O)C(Nc1ccc(N2CCCCC2)cc1)c1ccccc1 (stereo not given) | x | x | x | n | x | x
CCc1noc(N)c1C(=O)Nc1ccc(Cl)cc1 | x | x | x | n | x | x
O=C(Nc1cccc(-c2ccc(N3CCCCC3)nn2)c1)c1ccc(Br)o1 | x | x | x | 78 | x | x
COc1ccc(Nc2ccc3c(c2)=NC2(CCCCC2)[N+]=3[O-])cc1 | n | n | n | n | n | n
Cc1nc(=S)c2c([nH]1)-c1ccccc1CC21CCCCC1 | n | n | x | 80 | x | x
COc1ccc(C(=O)Nc2ccccc2C(=O)Nc2ccc(C(=O)O)cc2)cc1 | x | x | x | n | x | x
CC(=O)N1CCN(C(=O)c2cc3c(s2)CCC(C)C3)CC1 (stereo not given) | x | x | x | n | x | x
O=c1nc(SCc2c(F)cccc2Cl)nc(-c2ccccc2)[nH]1 | n | n | x | x | x | x
C/C(=N\NC(=O)c1ccccc1C)c1ccc(NC(=O)c2cccs2)cc1 | n | n | n | n | n | n
CN(C)c1ccc(N=Nc2ccccc2C(=O)OCC(=O)N2CCCCCC2)cc1 | n | n | n | 55 | n | 72
CC(=NNc1ccc2ccccc2n1)c1ccccc1O | x | x | x | 77 | x | x
CCOC(=O)c1cn2nc(N3CCCCC3)ccc2n1 | n | n | x | 52.6 | x | x
O=C(COc1ccc(F)cc1Br)NCc1nnc2ccccn12 | x | x | x | n | x | x
OC(c1ccccc1)c1ncc(-c2ccccc2Cl)[nH]1 (stereo not given) | x | x | x | n | x | x
Cc1sc(NC(=O)c2cccc(N3C(=O)CCC3=O)c2)nc1-c1ccccc1 | x | x | x | 50.1 | x | x
CC(Sc1nnc2ccccn12)C(=O)NCc1ccc2c(c1)OCO2 (stereo not given) | n | n | n | n | n | n
SMILES | PPC-1+TRAIL kill | Wee1 stabilizer | FLuc stim CS | C8 TRAIL sens | PKD1 kinase inh | FLuc inhib CS
CCC(=O)NC(NC(=S)Nc1cccc2cccnc12)C(Cl)(Cl)Cl (stereo not given) | n | 9.8 | n | n | n | n
COc1cccc(-c2c(C(=O)N/N=C/c3ccoc3)nnn2-c2nonc2N)c1 | x | x | x | n | x | x
CCOC(=O)N1N=C(c2ccc(OC)cc2)CC1(O)C(F)(F)F (stereo not given) | n | n | n | n | n | n
CC1(C)N=C(N)N=C(N)N1c1cccc(CN)c1 | n | n | x | n | x | x
Cc1cc(C)n(NC(=S)NC2CCCCC2)c(=O)c1C#N | n | n | x | n | x | x
C/C(=N\OCC(=O)N/N=C/c1ccccc1O)c1cccs1 | n | n | n | n | n | n
CN(C(=O)/C=C/c1cnc2ccccc2c1)C1CCCCC1 | n | n | n | n | n | 62
CC(=O)NC(Cc1c[nH]c2ccccc12)C(=O)N1CCN(S(=O)(=O)c2ccccc2)CC1 (stereo not given) | x | x | x | n | x | x
Cc1cccc2[nH]c(CN(C)Cc3nc(CC4CC4)no3)nc12 | n | n | n | n | n | n
COc1ccc(-n2c(-c3ccc(Br)cc3)c[n+]3c2CCc2ccccc2-3)cc1 | n | n | n | n | n | n
CC(C)(C)NC(=O)NC(=O)COc1ccc(Br)cc1Br | n | 9.8 | n | n | n | n
CC(=O)Nc1ccc2oc(-c3ccccc3)nc2c1 | n | n | n | n | n | 70
COCCn1c(C)cc(C(=O)CSc2nnc(C)s2)c1C | n | n | n | 50 | n | 70
CS(=O)(=O)N(CC(=O)N1CCN(Cc2ccccc2)CC1)c1ccccc1Br | x | x | x | n | x | x
